# Laboratory results as given in ChEMBL document CHEMBL4130344, “Substituted arylsulphonamides as inhibitors of perforin-mediated lysis” (Eur J Med Chem, 2017).
# Assay: Metabolic stability in human liver microsomes assessed as parent compound remaining at 3 uM after 30 mins by LC-MS/MS method
# Format: ADME, microsome
# Conditions: read-out: Stability
# In short: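 Compounds were tested as sodium salts. The read-out was the percentage of parent compound remaining after 30 min exposure to human microsomes.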
row,"remaining at 0.5 h, 3 µM [%]",Compound
1,63,CN1Cc2cc(-c3ccc(-c4cncc(NS(=O)(=O)c5c(F)cc(F)cc5F)c4)s3)ccc2C1=O
2,57,CN1Cc2cc(-c3ccc(-c4cncc(NS(=O)(=O)c5cccc(C(F)(F)F)c5)c4)s3)ccc2C1=O
3,14,CN1Cc2cc(-c3ccc(-c4cncc(NS(=O)(=O)c5ccccc5C(F)(F)F)c4)s3)ccc2C1=O
4,39,CN1Cc2cc(-c3ccc(-c4cncc(NS(=O)(=O)c5ccc([N+](=O)[O-])cc5)c4)s3)ccc2C1=O
5,52,CN1Cc2cc(-c3ccc(-c4cncc(NS(=O)(=O)c5ccc(C#N)cc5)c4)s3)ccc2C1=O
